How the values were obtained:
[1] = at concentrations required to reduce ERO1α activity; cited from earlier work
mouse platelets [2] = test: Serotonin secretion; assay type: cell-based; conditions: 2.5 or 5 μM
mouse blood = test: Flow chamber assay on collagen-coated surfaces under arterial shear; assay type: cell-based; conditions: 5 μM, 50 dyne/cm^2
How it was run: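 Plates were coated with fibrillar type 1 collagen (100 μg/mL, 1 h, 37°C) and washed with PBS/0.05% BSA. ACD-anticoagulated blood was treated 15 min at 37°C with 0.1% DMSO vehicle or 5 μM test compound, then labelled with 1 μM DiOC6 for 5 min. After adding 6 mM CaCl2 and 3 mM MgCl2, blood was perfused at 50 dyne/cm2 (mouse blood: 2 min). Surface coverage and thrombus volume were measured by epifluorescence.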

C57BL/6 mice [3] = test: Tail bleeding time and hemoglobin content; assay type: in vivo, mouse; conditions: iv 0.3 μg/g BW
Amplex Red assay = assay type: biochemical; conditions: Figure 1M, concentration not given
human platelets [4] = test: Ca2+ mobilization; assay type: cell-based
C57BL/6 mice [5] = test: tMCAO-induced ischemic stroke; assay type: in vivo, mouse; conditions: iv 0.3 μg/g BW after 1 h tMCAO; 23 h reperfusion
How it was run: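 Male mice, 10–12 weeks, were anaesthetised with 1.2%–1.5% isoflurane in oxygen and given buprenorphine-ER 0.1 μg/g ip. After 1 h MCA occlusion the filament was withdrawn to restore flow. Vehicle (1% DMSO) or test compound was then given iv. After 23 h reperfusion, Bederson score, grip strength and infarct volume were assessed.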

human platelets [6] = test: Platelet aggregation assay and ATP secretion; assay type: cell-based; conditions: 1 μM; 0.015 U/ml thrombin or 0.05 µg/ml CRP
How it was run: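 Washed human platelets, isolated from ACD blood with PGE1 washes and resuspended in HEPES-Tyrode, were pretreated 20 min at 37°C with 0.1% DMSO vehicle or test compound. After agonist addition, aggregation and ATP secretion were recorded in a lumi-aggregometer at 37°C, stirring at 1,000 rpm.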

mouse platelets [7] = test: Analysis of cell viability; assay type: cell-based; conditions: 5 μM; incubation 20 minutes to 24 hours
How it was run: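 Platelets were isolated from ACD blood of C57BL/6, WT control or Ero1α/β CKO mice (8–12 weeks) and washed in HEPES-Tyrode buffer at 2 × 10^8 cells/mL. They were incubated at 37°C with vehicle (0.1% DMSO) or test compound for various times. Cells were then labelled with FITC-annexin V for 20 min and read by flow cytometry.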

C57BL/6 mice [8] = test: Ex vivo platelet activation after intravenous injection; assay type: in vivo, mouse; conditions: iv 0.3 μg/g BW; blood collected 10 min later
How it was run: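 C57BL/6 mice (8–12 weeks, both sexes) received iv vehicle (1% DMSO in saline) or test compound at 0.3 μg/g BW. Blood was drawn 10 min later and washed platelets were isolated. Platelets were stimulated with agonist for 5 min at 37°C and stained 15 min for P-selectin and activated αIIbβ3 (JON/A). Flow cytometry read-out was geometric mean fluorescence intensity.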

Ero1α/β-null platelets = test: Platelet aggregation and ATP secretion in knockout platelets; assay type: cell-based, mouse
How it was run: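 Washed mouse platelets (WT control, C57BL/6 or Ero1α/β-null) were pretreated 20 min at 37°C with 0.1% DMSO vehicle or test compound. After agonist addition, aggregation and ATP secretion were recorded together in a lumi-aggregometer at 37°C with stirring at 1,000 rpm.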

mouse platelets [9] = test: Ca2+ mobilization; assay type: cell-based; conditions: thrombin, A23187 or thapsigargin
How it was run: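 Mouse platelets were preincubated 20 min with vehicle (0.1% DMSO) or test compound, then loaded with FLIPR Ca2+ 5 dye for 30 min at 37°C in the dark. Release was triggered by 0.02 U/mL thrombin, 0.5 μM A23187 or 5 μM thapsigargin, and influx by adding 2 mM CaCl2. Fluorescence was read at ex 485/em 525 nm and reported as area under the curve (RFU).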

Recombinant human ERO1α = molecular target: T1, Recombinant human ERO1α (Homo sapiens, UniProt Q96HE7); test: fluorescence-based ERO1α activity assay; assay type: biochemical; conditions: read-out: IC50 (ERO1α activity); mean ± SD, n = 3
T1 sequence (Q96HE7 24-468): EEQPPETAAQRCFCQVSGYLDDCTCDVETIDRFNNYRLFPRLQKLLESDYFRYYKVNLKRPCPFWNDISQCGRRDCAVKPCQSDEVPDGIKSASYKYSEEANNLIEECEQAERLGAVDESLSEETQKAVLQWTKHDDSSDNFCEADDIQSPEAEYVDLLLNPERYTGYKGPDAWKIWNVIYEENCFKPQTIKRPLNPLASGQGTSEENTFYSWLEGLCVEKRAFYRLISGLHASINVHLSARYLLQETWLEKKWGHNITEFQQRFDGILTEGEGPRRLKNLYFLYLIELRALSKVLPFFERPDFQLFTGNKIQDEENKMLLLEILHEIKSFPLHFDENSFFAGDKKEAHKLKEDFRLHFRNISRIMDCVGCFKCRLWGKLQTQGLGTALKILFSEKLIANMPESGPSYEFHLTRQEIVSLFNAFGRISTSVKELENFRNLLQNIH

mouse platelets [10] = test: Detection of intracellular ROS; assay type: cell-based; conditions: 5 μM
How it was run: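 Platelets from C57BL/6, WT control or Ero1α/β CKO mice were pretreated 20 min at 37°C with or without 0.1% DMSO vehicle or test compound. They were loaded with 1 μM DCF for 10 min, then stimulated 5 min with thrombin or CRP, or left unstimulated. DCF fluorescence was read by flow cytometry.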

C57BL/6 mice [11] = test: FeCl3-induced carotid arterial thrombosis; assay type: in vivo, mouse; conditions: for time to occlusion (TTO): iv 0.3 μg/g BW
How it was run: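 Male and female mice, 8–12 weeks, were anaesthetised with ip ketamine/xylazine. A 2 × 2 mm filter disc carrying 1.2 μL of 7 or 10% FeCl3 was placed on the carotid artery for 2 min. Flow was monitored by Doppler flow meter. TTO was the time from disc removal to stable occlusion (no flow for 5 min).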

Compound: O=C(O)c1cc(N2N=C(C(F)(F)F)/C(=C/c3ccc(-c4ccccc4)o3)C2=O)ccc1Cl [EN460]
- thiol reactivity [1]: exhibits thiol reactivity
- serotonin secretion from resting platelets (mouse platelets [2]; no agonist): enhanced serotonin secretion from resting platelets
- serotonin secretion from activated platelets (mouse platelets [2]; thrombin or CRP): either enhancing or inhibiting secretion
- surface coverage and volume of platelet thrombi (mouse blood): significantly reduced
- tail bleeding times and blood loss (C57BL/6 mice [3]): did not prolong tail bleeding times or increase blood loss
- inhibition of H2O2 activity (Amplex Red assay): inhibits H2O2 activity
- thrombin-induced Ca2+ influx (human platelets [4]; 0.5 μM): reduced thrombin-induced Ca^2+ influx
- Ca2+ release and influx (human platelets [4]; 2 or 5 μM, activated human platelets): significantly inhibited both Ca^2+ release and influx
- Bederson score (C57BL/6 mice [5]): decreased the Bederson score
- grip strength (C57BL/6 mice [5]): increased grip strength
- infarct volume (C57BL/6 mice [5]): significantly reduced infarct volume
- platelet aggregation and ATP secretion (human platelets [6]): had no effect
- annexin V binding (platelet viability) (mouse platelets [7]): markedly increased annexin V binding within 20 min
- P-selectin exposure and αIIbβ3 integrin activation following thrombin stimulation (ex vivo) (C57BL/6 mice [8]): moderate but significant reduction
- ATP secretion (Ero1α/β-null platelets; 2.5 μM, 0.015 U/mL thrombin): not ATP secretion
- thrombin-induced aggregation (Ero1α/β-null platelets; 2.5 μM, 0.015 U/mL thrombin): markedly inhibited thrombin-induced aggregation
- thrombin-stimulated aggregation and ATP secretion (Ero1α/β-null platelets; 5 μM, 0.015 U/ml thrombin): significantly inhibited both responses
- Ca2+ release and influx (mouse platelets [9]; 0.25 or 0.5 μM): no or minimal inhibition
- Ca2+ release and influx (mouse platelets [9]; 1 or 2.5 μM): significantly reduced both Ca^2+ release and influx
- IC50 (Recombinant human ERO1α): 5.5 ± 1.6 µM
- agonist-induced DCF signal (ROS) (mouse platelets [10]; after thrombin): reduced the signal
- ROS production in resting platelets (mouse platelets [10]; no agonist): moderately increased ROS production
- carotid arterial thrombosis (time to occlusion) (C57BL/6 mice [11]; 0.1 μg/g BW, 7% FeCl3): did not inhibit carotid arterial thrombosis
- time to occlusion (TTO) (C57BL/6 mice [11]; 7% FeCl3): significantly prolonged the time to occlusion
- time to occlusion (TTO) (C57BL/6 mice [11]; 10% FeCl3): did not affect TTO
